FLuc inhib CS: firefly luciferase enzyme inhibitors, primary screen, artefact control for luciferase-based inhibitor screens, biochemical, luminescence, ATPLite; 1.5% of 200,000 active; Luciferin 4-monooxygenase (Photinus pyralis), P08659; inhibition, % at 10 µM; 10 min;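 active = inhibition above about 50% when tested at 10 µM, limit read from the data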
Target sequence (P08659 whole entry, looked up): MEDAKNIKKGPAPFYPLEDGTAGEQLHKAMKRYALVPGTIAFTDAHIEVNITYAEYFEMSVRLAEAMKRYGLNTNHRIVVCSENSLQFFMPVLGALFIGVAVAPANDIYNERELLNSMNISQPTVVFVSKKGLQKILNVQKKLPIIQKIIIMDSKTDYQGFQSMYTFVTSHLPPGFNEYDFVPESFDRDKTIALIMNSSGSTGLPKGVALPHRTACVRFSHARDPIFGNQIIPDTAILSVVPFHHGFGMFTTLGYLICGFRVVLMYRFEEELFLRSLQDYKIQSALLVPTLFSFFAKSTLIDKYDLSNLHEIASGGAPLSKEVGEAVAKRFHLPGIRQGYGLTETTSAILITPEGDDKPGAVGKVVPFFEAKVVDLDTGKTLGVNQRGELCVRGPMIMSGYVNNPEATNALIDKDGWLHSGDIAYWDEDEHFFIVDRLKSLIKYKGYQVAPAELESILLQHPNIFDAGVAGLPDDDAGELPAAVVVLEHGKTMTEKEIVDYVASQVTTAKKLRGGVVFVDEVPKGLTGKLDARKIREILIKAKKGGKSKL
PPC-1+TRAIL kill: compounds killing PPC-1 cancer cells with TRAIL present, primary screen, TRAIL potentiator project, ATPLite luminescence, uHTS; PPC-1 cells + TRAIL, ATPLite viability luminescence; cell killing (% activity), % at 4 µM or 5 µM; 0.41% of 220,000 active; AID 1443, 2008;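 active = cell killing above 50% in the first pass at 4 µM, then a duplicate retest at 5 µM averaging 50% or more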;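 note: plate controls were cells with TRAIL plus DMSO for no effect and medium-only wells lacking cells for full effect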
HSP90 refold inh: HSP90 inhibitors, primary screen, cell lysate, luminescence; Rabbit reticulocyte lysate, luciferase refolding luminescence, 3 h; Heat shock protein HSP 90 (rabbit reticulocyte lysate; luciferase refolding); 0.91% of 290,000 active; AID 1789, 2009; inhibition, % at 5.6 µM;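 active = inhibition above the screen-wide mean plus 3 SD, computed separately per campaign, cut at about 16% in these data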;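 note: 0% = DMSO wells and 100% = 60 µM geldanamycin wells; inhibitors lower the luminescence because luciferase stays unfolded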
STAT3 inh: IL-6 driven STAT3 reporter inhibitors, primary screen, U3A cells, luciferase, luminescence, MLSCN library | inhibition, % at 5.5 µM | IL-6 STAT3-luciferase reporter; host cell line lacks STAT1 | 0.89% of 190,000 active;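 active = inhibition above the mean inhibition across all screened compounds plus 3 SD, cut at about 44% in these data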;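 note: 0% = DMSO only wells and 100% = 100 µM nifuroxazide control wells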
TRAIL sens C8: viability loss with TRAIL in NB7+C8 cells, primary screen, TRAIL sensitizer project, cell-based, ATPlite luminescence; inhibition (viability loss, TRAIL sensitization), % at 10 µM; 1% of 360,000 active;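 active = compounds causing at least 50% loss of cell viability in the single-dose screen, relative to plate controls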
FLuc act counter: FLuc activators, initial screening, artefact control for FLuc-dependent activation tests, biochemical, ATPlite luminescence; activation factor at 10 µM; 200,000 tested, under 10 active; ATPlite luciferase biochemical, 10 min; 0 = ATP-free wells, 1 = DMSO control; Luciferin 4-monooxygenase (Photinus pyralis), P08659;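 active = luciferase activation factor, scaled between plate controls, of at least 2 with compound at 10 µM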
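assay system = Luciferase/luciferin detection reagent, cell-free biochemical luciferase assay | also added = ATP substrate | times = 10 min post-reagent at room temperature | measured by = luminescence from luciferase reaction | measure = luciferase activation, seen as luminescence increase over controls | benchmarks = low control with PBS replacing ATP, high control enzyme plus ATP without compound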
HSP90 inh confirm: HSP90 inhibitors, confirmation, cell lysate, luminescence; inhibition, % at 5.9 µM; 64% of 2,300 active; AID 1846, 2009; shares compounds with HSP90 refold inh; rabbit reticulocyte lysate, luciferase refolding luminescence, 3 h; in the data active = inhibition above about 18%;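 note: 0% = vehicle wells and 100% = reference inhibitor wells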
luciferase ctr: firefly luciferase inhibitors, HSP90 counter-screen, confirmation, artefact control for HSP90 inhibitor project, biochemical, luminescence, triplicate; inhibition, % at 5.9 µM; 48% of 2,300 active; shares compounds with HSP90 refold inh; purified native firefly luciferase;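 active = inhibition above the mean inhibition of all tested sample wells plus 3 SD, cut at about 10% in these data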;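 note: 0% = DMSO with luciferase and 100% = wells lacking luciferase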
* = called active by the depositor; / = no result shown. Shown are actives, neighbours in structure and some others; about 2.2% of the full set was active somewhere.

SMILES	FLuc inhib CS	PPC-1+TRAIL kill	HSP90 refold inh	STAT3 inh	TRAIL sens C8	FLuc act counter	HSP90 inh confirm	luciferase ctr
Cc1cc(-c2nc(-c3ccncc3)no2)ccc1[N+](=O)[O-]	/	/	-1	/	-10	/	/	/
CCOc1ccc(N(CC(=O)N2CCCCC2)S(=O)(=O)c2ccc(Cl)cc2)cc1	/	/	1	/	-13	/	/	/
CCOc1ccc(Nc2nc(N)c3ccccc3n2)cc1	/	/	60*	/	86*	/	74*	61*
O=C(O)c1ccc2noc(-c3ccccc3)c2c1	-6	-28	41*	-6	-5	1.1	12	-15
O=C1/C(=C2/NCCN2C2CC(=O)N(c3ccccc3)C2=O)CC/C1=C\c1ccccc1 (stereo unspecified)	-3	18	-5	-3	-7	1	/	/
Cc1nn(-c2ccccc2)c2sc(C(=O)O)cc12	2	4	3	4	-7	1	/	/
CSc1ccccc1NC(=O)CN(C)C(C)C(=O)NCc1ccc2c(c1)OCO2 (stereo unspecified)	/	/	/	/	-2	/	/	/
COc1ccc(S(=O)(=O)N(C)C[C@H]2Oc3ccc(NC(=O)C4CC4)cc3C(=O)N([C@H](C)CO)C[C@@H]2C)cc1	/	/	/	/	-5	/	/	/
Cc1cc(N2CCC(C)CC2)n2nc(C)c(-c3ccccc3)c2n1	-4	13	0	-6	17	1	/	/
Cc1nc2ccccn2c1C(=O)/C=C/c1cccc([N+](=O)[O-])c1	-8	22	-2	10	-48	1.1	/	/
CCCCC1C(C#N)=C(C)NC2=C1C(=O)CC(C)(C)C2 (stereo unspecified)	-3	-6	2	4	-1	1	/	/
c1ccc(-c2nnc(-c3ccncc3)nc2-c2ccccc2)cc1	2	10	-1	-5	-1	1	/	/
CCN(c1cccc(C)c1)S(=O)(=O)c1cc2c3c(c1)CCN3C(=O)CC2	/	/	/	/	-10	/	/	/
Cc1cccc(-c2onc3ccc(C(=O)/C=C/N(C)C)cc23)c1	/	/	39*	/	-10	/	-3	-8
Cc1ccc2c(c1)N(CC(=O)Nc1ccccc1F)C(=O)CO2	/	/	22*	/	8	/	-3	-7
CN(C)c1ccc(/C=C(\C#N)c2ccccn2)cc1	97*	14	66*	99*	94*	0	84*	78*
N/C(=N\OC(=O)c1ccccc1Cl)c1cccc([N+](=O)[O-])c1	/	/	12	/	15	/	/	/
COc1cccc(NC(=O)c2cc3ccccc3o/c2=N\O)c1	/	/	48*	/	55*	/	66*	63*
COc1cccc(/C=N/Nc2ncccc2[N+](=O)[O-])c1OC	/	24	67*	/	10	/	77*	70*
Cc1ccccc1N1C(N)=NC(N)=NC1(C)C	-1	15	-1	1	/	1	/	/
COc1cc(OC)cc(C(=O)N[C@H](C(=O)OCC(=O)Nc2ccc3c(c2)OCO3)C(C)C)c1	/	/	/	/	6	/	/	/
CCOC(=O)/C=C/C(=O)N1CCc2ccccc21	19	16	-2	-1	-10	0.8	/	/
CCc1ccc2oc(-c3ccc(OC)cc3)cc(=Nc3cccc(C(=O)O)c3)c2c1	51*	49	24*	27	17	0.5	10	3
O=C(O)c1ccc(COc2ccc3c(c2)CCC3)cc1	/	7	49*	/	-1	/	63*	17*
CC1CCCN(C(=O)COC(=O)c2cc(Br)ccc2O)C1 (stereo unspecified)	/	/	/	/	0	/	/	/
SMILES	FLuc inhib CS	PPC-1+TRAIL kill	HSP90 refold inh	STAT3 inh	TRAIL sens C8	FLuc act counter	HSP90 inh confirm	luciferase ctr
Fc1ccc(-n2nnc(-c3cnc4ccccc4c3)n2)cc1	74*	43	19*	/	61*	0.3	81*	77*
O=C(NCCN1CCOCC1)c1cc(-c2cccc(Cl)c2)on1	/	/	-2	/	-2	/	/	/
CCOc1ccc(N2C(=O)CC(NCCNc3ccc([N+](=O)[O-])cn3)C2=O)cc1 (stereo unspecified)	-9	-4	24*	4	-3	1.1	-8	-10
CC(c1ccccc1)n1c(-c2cccs2)nc2c(c(=O)c3ccccc3n2C)c1=O (stereo unspecified)	/	8	25*	/	-14	/	-1	-12
N#Cc1cc2c(nc1SCC(=O)N1CCOCC1)CCCCC2	-3	4	54*	0	19	1	1	-5
Cc1oc(-c2ccc3c(c2)OCCO3)cc1C(=O)NCC(=O)O	32	/	90*	6	1	0.7	95*	79*
COC(=O)c1ccc(COc2ccccc2OC)o1	/	/	-6	/	-11	/	/	/
O=C(CSc1nc(-c2ccccc2)nc2ccccc12)Nc1nccs1	-8	22	22*	23	-7	1.1	6	2
O=C(N/N=C\c1ccc(CNS(=O)(=O)c2ccccc2)o1)C(=O)Nc1ccc(F)cc1	-6	15	-2	6	-10	1.1	/	/
Cc1ccc(C)c(NC(=S)NC(NC(=O)N(C)C)C(Cl)(Cl)Cl)c1 (stereo unspecified)	-6	16	4	-2	-7	1.1	/	/
COc1ccc2nc(NC(=O)CSc3cn[nH]n3)sc2c1	/	/	0	/	5	/	/	/
COc1ccc(NC(=O)[C@H](C)NC(=O)C2CCN(S(=O)(=O)c3ccc(C)cc3)CC2)cc1	/	/	-4	/	5	/	/	/
COc1ccc(C(=O)CSc2ccccc2C(=O)O)cc1	30	28	32*	20	3	0.7	32*	-7
Cc1[nH]n(-c2ccccc2)c(=O)c1C(c1ccc(O)c([N+](=O)[O-])c1)c1c(C)[nH]n(-c2ccccc2)c1=O	/	/	26*	-8	-1	/	-3	-3
CCCNC(=O)Nc1nc2ccccc2s1	/	26	21*	/	0	/	-2	-22
Cc1ccc(C(=O)Nc2cccc(-c3ccc(N4CCOCC4)nn3)c2)cc1C	/	/	/	/	44	/	/	/
O=C(CSc1ccc(-c2nc3ccccc3[nH]2)cn1)Nc1ccc2c(c1)OCCO2	2	16	-2	-21	12	1	/	/
CC1CCN(CCCN2C(=O)C3C(C(=O)Nc4ccc(Cl)cc4)C4C=CC3(O4)C2C(=O)NC2CCCCC2)CC1 (stereo unspecified)	/	/	-4	/	3	/	/	/

Screening data from PubChem.
